Most compounds without a hit are left out; they make up all but 2.4% or so of the library.
TbMetRS inhib: blocks T. brucei methionyl-tRNA synthetase activity; 360,000 tested, 0.4% active; purified T. brucei MetRS, ATP depletion, Kinase-Glo luminescence; inhibition, % at 11.9 µM;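 active = inhibition above a per-plate cutoff of the control wells' mean inhibition plus 3 SD, cut at about 5.5% in these data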;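 also: 0% = DMSO wells median and 100% = median of wells with control inhibitor compound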
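Test system: purified T. brucei MetRS enzyme. Also added: ATP, methionine and E. coli bulk tRNA substrates. Compound: 11.9 µM single point. Schedule: 15 min enzyme-compound preincubation, 2 h reaction, 10 min detection, 25 °C. Signal: luciferase luminescence of residual ATP, Kinase-Glo. Evaluation: percent inhibition versus plate control medians. Controls: DMSO wells, low control.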
Neddylation inh: inhibitors of human cullin neddylation. TR-FRET cullin neddylation, biochemical. inhibition, % at 25 µM. 360,000 tested, 0.58% active. P61081+Q13564. AID 651699; in the data active = inhibition above about 36%
Rpn11 block: blocks the human proteasome subunit Rpn11; human 26S proteasome, Ub4-pepOG fluorescence polarization; 20S core pre-blocked with epoxomicin; 360,000 tested, 0.59% active; inhibition, % at 20 µM; O00487;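 active = inhibition at 20 µM, scaled to each plate's controls, above about 33%, limit read from the data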
HNF4A DNA FP: change in binding of human HNF4 alpha to DNA; P41235; AID 1224865; HNF4a-FITC DNA binding, fluorescence polarization, 1 h; 360,000 tested, 0.3% active; activity change, % at 10 µM; in the data active = activity change above about 30%, passing the limit was not always enough
CSN inh: blocks human CSN-mediated cullin deneddylation; Purified CSN, SCF-Nedd8-OG deneddylation, fluorescence polarization; inhibition, % at 12.5 µM; Q92905; 360,000 tested, 0.38% active;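 active = pattern-corrected inhibition above about 35%, with an unprinted fluorescence ratio check between 0.5 and 1.5, limit read from the data, passing the limit was not always enough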;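 also: 0% = enzyme with substrate and 100% = substrate without enzyme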
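Assay system: HEK293T-derived human Csn5 enzyme; quantity: 0.24 nM enzyme; medium: Tris/NaCl/DTT buffer, pH 7.5; also added: substrate SCFSkp2-Nedd8OG, 10 nM; doses: 12.5 µM compound; schedule: 90 min reaction at room temperature; signal: FP; read-out: % inhibition of substrate cleavage by Csn5; benchmarks: substrate-only high control, full reaction low control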
PREPL inh: inhibits the human prolyl oligopeptidase-like enzyme; Q4J6C6; recombinant PREPL, fluorescence polarization activity-based probe; inhibition, % at 5.96 µM; 320,000 tested, 0.68% active; in the data active = inhibition above about 43%;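 also: 0% = enzyme with DMSO and 100% = wells lacking enzyme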
CSN5 deneddyl: Csn5 (human) deneddylation inhibition, single-concentration validation; Csn5 deneddylation of SCF-Nedd8OG, fluorescence polarization, 90 min; 540 tested, 62% active; AID 720654; shares compounds with CSN inh; inhibition, % at 16.6 µM; in the data active = inhibition above about 50%;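 also: 0% = DMSO with enzyme and 100% = no enzyme wells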
MMP2 cntr CSN: counter-screen for CSN deneddylation inhibitors: human MMP-2 inhibition | recombinant MMP-2, FRET substrate fluorescence, 60 min | 540 tested, 33% active | inhibition, % at 16.6 µM | shares compounds with CSN inh;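 active = corrected plate-normalized z-score of 5 or more, or -5 or less, or inhibition of 15% or more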;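 also: plate controls were DMSO wells with enzyme for no effect and buffer wells lacking MMP-2 for full effect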
Target sequence (P08253 whole entry, looked up): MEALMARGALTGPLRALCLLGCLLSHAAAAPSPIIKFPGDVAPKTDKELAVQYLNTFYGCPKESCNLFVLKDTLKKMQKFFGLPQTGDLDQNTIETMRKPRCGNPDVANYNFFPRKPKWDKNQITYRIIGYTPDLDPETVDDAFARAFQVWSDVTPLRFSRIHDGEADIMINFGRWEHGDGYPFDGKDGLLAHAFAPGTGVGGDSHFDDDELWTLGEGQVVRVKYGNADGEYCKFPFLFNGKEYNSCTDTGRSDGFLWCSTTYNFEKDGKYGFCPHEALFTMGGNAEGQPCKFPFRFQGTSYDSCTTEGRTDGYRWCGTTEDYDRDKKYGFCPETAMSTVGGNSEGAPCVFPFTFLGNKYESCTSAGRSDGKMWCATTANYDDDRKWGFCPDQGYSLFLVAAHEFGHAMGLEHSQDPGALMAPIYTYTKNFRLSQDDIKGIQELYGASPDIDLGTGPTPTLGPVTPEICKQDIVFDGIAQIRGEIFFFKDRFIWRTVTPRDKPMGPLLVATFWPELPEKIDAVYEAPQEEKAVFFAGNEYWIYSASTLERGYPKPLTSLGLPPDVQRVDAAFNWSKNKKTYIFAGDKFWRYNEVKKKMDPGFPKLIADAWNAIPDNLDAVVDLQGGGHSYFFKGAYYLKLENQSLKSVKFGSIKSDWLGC
Thrombin counter: thrombin (bovine) inhibition, counter-screen for CSN hits; bovine thrombin cleavage of Ub4-pepOG, fluorescence polarization; inhibition, % at 16.6 µM; 540 tested, 49% active; shares compounds with CSN inh;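 active = inhibition at or above a set limit, with a fluorescence interference ratio between 0.5 and a set maximum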
* = called active by the depositor; i = inactive; . = no result shown; ! = not confirmed by another sample.

SMILES	TbMetRS inhib	Neddylation inh	Rpn11 block	HNF4A DNA FP	CSN inh	PREPL inh	CSN5 deneddyl	MMP2 cntr CSN	Thrombin counter
N#Cc1c(NC(=O)/C=C/C(=O)O)sc2c1CCN(Cc1ccccc1)C2	-0.2	.	.	25.5	41.6*	29.2	40.3	2.4	45.6*
COC(=O)/C(C#N)=C/c1c[nH]c2ccccc12	0.9	-22.1	-1.5	-3.3	-2.2	-4.2	.	.	.
Cc1cc(/C=C2/C(=N)N3C(=NC2=O)SN=C3S(C)(=O)=O)c(C)n1-c1ccccc1F	-1.0	35.9	17.6	-2.4	4.5	1.3	.	.	.
O=C(Nc1cccc(-c2nc3ccccc3o2)c1)c1ccc(N2C(=O)C3C4C=CC(C4)C3C2=O)cc1 (stereo unspecified)	-0.3	35.7	0.4	0.1	-3.6	-3.9	.	.	.
O=C1/C(=C/c2ccco2)Oc2c1ccc(O)c2CN1CCCCC1	0.3	16.8	-83.5	-24.6	42.1*	-0.9	.	-23.4	-60.0
CC(O)CC(=O)OC[C@]12CC[C@H]3[C@@](C)(CC[C@H]4C(C)(C)CCC[C@]34C)[C@@H]1CC(C1=CC(=O)OC1O)O2 (stereo partly specified)	-0.1	-1.3	13.3	-6.4	46.0*	.	30.7	2.0	-4.0
COc1ccc(OC)c(NC(=O)CCCNC(=O)c2ccc(Cl)cc2)c1	0.5	0.9	-0.4	-1.6	2.1	3.9	.	.	.
O=C(C1=C(O)C(=O)N(c2nc3ccc(Cl)cc3s2)C1c1ccco1)c1ccco1 (stereo unspecified)	1.0	23.6	.	-23.2	44.1*	28.4	53.2*	12.5	15.1*
CCOC(=O)/C(=C/c1ccc(N2CCC(c3ccccc3)=N2)cc1)C(C)=O	-1.0	35.3	.	29.2	39.6*	.	189.3*	-71.1*	-31.7
Cc1cc(-c2nc3c4c5c(sc4[nH]c(=O)n3n2)CCC5)c(C)o1	-1.0	4.7	-11.8	-1.7	36.0*	3.9	91.9*	3.9	-20.0
Cc1cccc(C(=O)NCC(=O)OCC(=O)N(C)CC(=O)Nc2ccc(F)cc2)c1	-0.4	12.1	5.5	1.5	-3.8	-2.3	.	.	.
Cc1cccc(C(=O)OCC(=O)c2ccc3c(c2)NC(=O)CO3)c1	-0.3	-87.5	-0.9	6.7	0.1	9.9	.	.	.
Cc1c(N2C(=O)/C(=C/c3ccc(N(C)C)cc3)N(C)C2=S)c(=O)n(-c2ccccc2)n1C	-0.3	-102.0	.	55.4*	61.5*	.	37.2	-3.7	73.5*
CC1CCN(Cc2c(O)ccc3c2O/C(=C\c2ccco2)C3=O)CC1	0.5	12.2	-69.4	-20.1	32.3	20.2	.	.	.
CN(C)c1ccc(/C=C2\SC(N3CCCCC3)=NC2=O)cc1	-2.2	-141.4	.	118.5	83.7*	22.5	63.2*	1.5	78.3*
O=C(N/N=C/c1c(O)ccc2ccccc12)c1ccc(Br)o1	0.2	.	37.3	12.6	37.2*	15.8	65.9*	11.5	6.1
COc1ccccc1N(CC(=O)NCc1ccco1)S(=O)(=O)c1ccc(C)cc1	-0.1	5.3	-28.2	-25.4	43.8*	-1.8	61.6*	27.9*	6.3
C[C@@H]1CN([C@@H](C)CO)C(=O)CCCn2nncc2CO[C@H]1CN(C)C(=O)NC1CCCCC1	0.0	-6.6	-6.9	3.9	-1.8	.	.	.	.
CC(=O)c1ccc2c(c1)CC1(C2)Cc2cc3c(cc2C1)C(=O)CC3 (stereo unspecified)	0.1	-0.6	0.7	-1.0	-4.4	.	.	.	.
O=C(CSc1nc(-c2ccccc2)nc2c1Cc1ccccc1O2)Nc1ccc(C(=O)O)cc1	-0.5	-33.0	51.4*	-62.9	48.1*	.	60.0*	20.3*	10.0
COCCN(C(=O)COC(=O)c1ccc2c(c1)OCO2)c1c(N)n(Cc2ccccc2)c(=O)[nH]c1=O	0.6	3.3	2.2	-3.8	-0.8	.	.	.	.
Cc1c(C(=O)O)sc2nc(CSc3nnc(-c4ccc(F)cc4)n3C)[nH]c(=O)c12	-0.5	0.3	3.7	-5.3	-4.1	-1.5	.	.	.
COc1ccc(OC)c(C2c3[nH]c4ccccc4c3C[C@H]3C(=O)N(CCCOC(C)C)CC(=O)N23)c1 (stereo partly specified)	1.5	0.4	-9.9	1.5	-2.9	5.4	.	.	.
CCOC(=O)c1[nH]c2ccc(OC)cc2c1NC(=S)N1CCN(c2ccccc2)CC1	0.1	i	-4.1	-2.9	-8.8	57.5*	.	.	.
CNC(=O)c1ccc(-c2cc(C(F)(F)F)nn2C)s1	-0.6	-2.1	2.4	-0.2	-0.6	13.7	.	.	.
SMILES	TbMetRS inhib	Neddylation inh	Rpn11 block	HNF4A DNA FP	CSN inh	PREPL inh	CSN5 deneddyl	MMP2 cntr CSN	Thrombin counter
O=C(/C=C/c1ccc(NC(=O)c2ccccc2-c2ccccc2C(=O)O)cc1)c1ccccc1	1.1	21.6	.	30.7	50.5*	6.5	.	.	.
Cc1cc2nc(/C=C/c3cccnc3)[nH]c2cc1C	-0.6	36.1	1.2	2.0	1.4	.	.	.	.
O=C(O)c1cccc(-c2ccc(/C=c3/sc4nc5ccccc5n4c3=O)o2)c1	0.4	-0.4	.	38.3*	128.9*	-5.3	-45.5	19.0*	78.4*
O=[N+]([O-])c1ccc(NC(=S)NCCc2ccccc2)cc1	0.2	-29.6	-4.4	2.7	-0.8	0.9	.	.	.
COc1cccc(/C=N/Nc2nnc(C)n2N)c1O	-1.0	5.8	-8.7	-0.9	53.8*	-3.1	107.0*	7.8	-6.7
C[C@H](NC(=O)c1nc[nH]c1C(=O)NCCCCCN)C(=O)OCc1ccccc1	0.4	-11.5	-4.6	0.0	0.2	-6.2	.	.	.
COc1ccc(/C=C(\C#N)c2nc3ccccc3[nH]2)cc1O	1.5	-0.1	-1.3	3.0	2.9	.	.	.	.
CCC(=O)Nc1ccc(C(=O)COC(=O)c2nc3nccc(C)n3n2)cc1	0.0	-17.1	38.6	-43.1	43.7*	4.3	.	14.7	9.7
COc1ccc(-c2cc(C(=O)N(C)Cc3nc4ccccc4c(=O)[nH]3)c3ccccc3n2)cc1OC	-0.1	.	1.8	-4.8	-0.9	-1.0	.	.	.
C/C=C/c1ccc2c(c1)O[C@@H](CN(C)C(=O)c1ccc(F)cc1)[C@@H](C)CN([C@H](C)CO)S2(=O)=O	-1.1	-6.1	0.5	-0.3	-6.3	.	.	.	.
Cc1cc(C)nc(NN2C(=O)/C(=C/c3ccc(O)cc3)SC2=S)n1	0.2	-38.8	.	93.8*	92.4*	-14.1	46.5	-13.4	83.0*
COc1ccc2oc(C(=O)OCC(=O)N3CCCC(C)C3)c(C)c2c1 (stereo unspecified)	-0.6	.	1.9	3.3	0.9	-0.8	.	.	.
COc1cc2c(C#N)c(N3CCCC3)nc(N)c2c(N)n1	-0.2	7.5	2.4	25.6	35.0*!	12.0	67.5*	-45.1*	-40.9

High-throughput results deposited in PubChem by several laboratories.
